Source: PubChem BioAssay
The list is not random: actives were taken first. Their share in the collection is about 4.8%.
Mdm2-MdmX inh: disrupts the human Mdm2-MdmX interaction. O15151+Q00987. SaOS-2 split-luciferase Mdm2/MdmX complementation, luminescence. inhibition, % at 8 µM. actives 3% (n = 330,000). AID 485346;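 active = inhibition of at least 50% at 8 µM in the primary screen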
Target sequence (O15151 whole entry, looked up): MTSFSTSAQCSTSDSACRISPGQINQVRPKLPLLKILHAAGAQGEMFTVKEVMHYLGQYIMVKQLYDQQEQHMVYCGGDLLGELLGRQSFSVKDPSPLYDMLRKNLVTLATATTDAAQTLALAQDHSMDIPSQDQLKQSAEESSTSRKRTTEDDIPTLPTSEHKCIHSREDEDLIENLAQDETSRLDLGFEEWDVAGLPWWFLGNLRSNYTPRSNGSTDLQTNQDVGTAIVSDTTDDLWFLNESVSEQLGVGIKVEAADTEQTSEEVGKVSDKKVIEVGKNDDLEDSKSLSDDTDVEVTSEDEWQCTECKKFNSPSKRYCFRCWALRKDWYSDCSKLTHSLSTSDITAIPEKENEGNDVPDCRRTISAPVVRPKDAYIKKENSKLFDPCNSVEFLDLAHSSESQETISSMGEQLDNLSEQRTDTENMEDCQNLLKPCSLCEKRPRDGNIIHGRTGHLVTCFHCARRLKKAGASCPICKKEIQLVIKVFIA
Target sequence (Q00987 whole entry, looked up): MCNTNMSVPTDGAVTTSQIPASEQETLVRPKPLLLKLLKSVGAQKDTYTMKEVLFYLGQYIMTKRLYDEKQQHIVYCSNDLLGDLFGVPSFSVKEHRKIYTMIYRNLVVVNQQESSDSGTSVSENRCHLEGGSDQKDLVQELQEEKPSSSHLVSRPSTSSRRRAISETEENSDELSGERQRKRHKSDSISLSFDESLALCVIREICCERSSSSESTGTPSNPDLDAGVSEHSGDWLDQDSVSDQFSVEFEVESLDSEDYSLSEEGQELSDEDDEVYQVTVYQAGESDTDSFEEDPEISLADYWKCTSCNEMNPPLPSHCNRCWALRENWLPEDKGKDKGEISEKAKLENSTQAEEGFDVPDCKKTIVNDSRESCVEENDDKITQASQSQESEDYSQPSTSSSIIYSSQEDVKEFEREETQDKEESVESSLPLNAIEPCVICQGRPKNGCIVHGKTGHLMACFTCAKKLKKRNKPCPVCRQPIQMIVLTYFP
UPR XBP1 act: adaptive UPR (XBP1) activation | actives 0.33% (n = 330,000) | CHO-XBP1 luciferase reporter, IRE1-XBP1 UPR activation, luminescence; percent of tunicamycin response, DMSO as zero | activation, % at 20 µM | AID 463104;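 active = versus positive control, 20 µM dose yields 30% or more activation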
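Test system: CHO-XBP1 luciferase reporter cells | Buffer or medium: Serum-containing F12 medium, 10% FBS | Schedule: 6 h compound exposure at 37 °C, 5% CO2 | Detection: Steady-Glo luciferase glow luminescence, 10 min after reagent addition | Read-out basis: Activation, % of tunicamycin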
UPR CHOP act: apoptotic UPR (CHOP) activation; CHO-CHOP luciferase reporter, luminescence; percent of tunicamycin response over DMSO baseline; activation, % at 10 µM; actives 0.34% (n = 330,000);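 active = at 10 µM dose, activation of 40% or more, normalized to positive control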
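Assay system: CHO cells with stable CHOP pathway luciferase reporter; Buffer or medium: F12 plus 10% serum; Times: 16-18 h cell attachment, then 6 h compound exposure, 37 °C; Signal: luciferase luminescence; Read-out basis: percent activation relative to tunicamycin control; Control set: tunicamycin high control, DMSO low control.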
CSC inhib: blocks cancer stem cells | cancer stem cell-like cells viability, luminescence | inhibition, % at 7.5 µM | actives 1.1% (n = 300,000) | AID 2717; in the data active = inhibition above about 75%; inconclusive = no clear call, values can overlap the other calls; tested in HMLE shEcad cells
SKKanGAS inh: SKKanGAS growth inhibition | S. pyogenes SKKanGAS, kanamycin growth, BacTiter-Glo, 6 h | inhibition, % at 7.5 µM | actives 1.3% (n = 300,000) | AID 1662;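 active = mean replicate score, as percent of positive control median, at least 50; inconclusive = mean below 50 but one replicate at or above 50; inactive = mean and every replicate below 50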;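 also: strain carries kanamycin resistance gene driven by streptokinase promoter and grows in 40 µg/ml kanamycin; loss of luminescence reflects streptokinase promoter inhibition or plain growth inhibition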
Beta cell apopt: blocks beta cell apoptosis. INS-1E cytokine-induced death, ATP luminescence, 48 h; percent of positive-control rescue, neutral wells zero. protection from apoptosis, % (concentration not given with the values). actives 0.8% (n = 300,000);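 active = Every replicate reaches about 75%, or at least half do and their mean reaches it too, limit read from the data; inconclusive = At least half of replicates reach the limit but their mean does not; inactive = Under half of replicates reach the limit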;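 also: higher means more ATP so stronger rescue from cytokine killing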
Mdm2 MdmX conf: confirmation of human Mdm2/MdmX interaction inhibitors | shares compounds with Mdm2-MdmX inh | Mdm2-MdmX binding, luminescent assay | inhibition, % at 8 µM | actives 55% (n = 10,000); in the data active = inhibition above about 40%
FLuc counter: full-length luciferase inhibition in Mdm2/MdmX counter-screen; shares compounds with Mdm2-MdmX inh; SaOS-2 full-length luciferase counterscreen, luminescence; inhibition, % at 8 µM; actives 77% (n = 6,200); AID 504607;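 active = mean inhibition at 8 µM reaching about 37%, which flags the compound as non-specific, limit read from the data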;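 also: p53-null SaOS-2 cells with luciferase driven by a doxycycline-inducible promoter; compound on cells about two nights before reading with doxycycline added after day one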
Each line names hits and unclear results; the compound was inactive in the other large screens (follow-up assays come after a bar, where shown).

CCn1c2ccccc2c2cc(NC(=O)c3cc(OC)c(OC)c(OC)c3)ccc21	Mdm2-MdmX inh 69 (no result: CSC inhib, Beta cell apopt) | Mdm2 MdmX conf 62 | FLuc counter 119
COc1ccc(NC(=O)c2oc3ccccc3c2NC(=O)COc2ccccc2OC)c(OC)c1	Mdm2-MdmX inh 69.7 | Mdm2 MdmX conf inactive
CCc1nn(CC(=O)NC2CCN(Cc3ccccc3)CC2)c(=O)c2cc3cc(F)ccc3n12	Mdm2-MdmX inh 58 | Mdm2 MdmX conf inactive
NS(=O)(=O)c1ccc(NNC(=O)c2ccccc2C(=O)O)cc1	none
O=C(/C=C/c1cccc(F)c1)OCC(=O)N1CCc2ccccc21	none (no result: SKKanGAS inh)
COc1ccc2c(c1)O[C@H](c1ccc3c(c1)OCO3)[C@@H](O)C2=O	Mdm2-MdmX inh 50 | Mdm2 MdmX conf inactive
C=CCOc1ccc(C(=O)/C=C2/C(=O)Nc3ccccc32)cc1	Mdm2-MdmX inh 52 | Mdm2 MdmX conf inactive
Cn1c(=O)c(C(=O)NNC(=O)c2ccc(Br)cc2)c(O)c2ccccc21	Mdm2-MdmX inh 54, CSC inhib inconclusive, SKKanGAS inh 92 | Mdm2 MdmX conf inactive
COc1ccc2c(c1)O[C@@H](c1cccc(C(F)(F)F)c1)[C@H](O)C2=O	Mdm2-MdmX inh 55 | Mdm2 MdmX conf 60 | FLuc counter 36
O=C(NCC1CCCO1)c1c(O)c2cccc3c2n(c1=O)CCC3 (stereo not drawn)	Mdm2-MdmX inh 84 | Mdm2 MdmX conf 58 | FLuc counter 46
COc1ccc(NC(=O)C(=O)NCCC2CCCCN2S(=O)(=O)c2ccc(F)cc2)cc1 (stereo not drawn)	none
N#C/C(=C\c1ccc(OCc2ccc(C(=O)O)cc2)cc1)C(=O)N1CCOCC1	Mdm2-MdmX inh 55 | Mdm2 MdmX conf 44 | FLuc counter inactive
CCN(CC)C(=O)CSc1n[nH]c(=O)n1CCc1ccccc1	none
CN=C1c2c(-c3ccccc3)c3cc(OC)ccc3n2CCN1C	Mdm2-MdmX inh 50.7 | Mdm2 MdmX conf inactive
CCOC(=O)c1cc(-c2ccc(Cl)cc2)nc2c1c(C)nn2CCC#N	none (no result: CSC inhib)
Cc1cc(C(=O)CSc2nnnn2C)c(C)n1CCc1ccc(Cl)cc1	Mdm2-MdmX inh 55.4 | Mdm2 MdmX conf inactive
COc1ccc(S(=O)(=O)NC(CC(C)C)C(=O)NC(C)c2cccs2)cc1 (stereo not drawn)	none (no result: CSC inhib, SKKanGAS inh)
Cn1c(NCC(O)c2ccccc2)nc2c1c(=O)n(Cc1ccc(Cl)cc1)c(=O)n2C (stereo not drawn)	none
Cc1ccc(S(=O)(=O)NCC2CCCO2)cc1 (stereo not drawn)	none
Cc1[nH]c2ccc(C(=O)N3CCCC3)cc2c1C	none
Cc1c(Cc2ccc3c(c2)OCO3)sc(NC(=O)c2ccc3ccccc3c2)c1C(N)=O	Mdm2-MdmX inh 80 | Mdm2 MdmX conf inactive
COc1cc(-c2nc(-c3ccccc3)c(-c3cccs3)[nH]2)cc(OC)c1O	none (no result: Beta cell apopt)
Cc1nnc(NC(=O)c2ccc(F)c(S(=O)(=O)N3CCOCC3)c2)s1	none (no result: SKKanGAS inh)
CC[C@]12c3[nH]c4cc(-c5ccco5)ccc4c3CCN1C(=O)[C@@H](CC(=O)NCC13CC4CC(CC(C4)C1)C3)C[C@@H]2C(=O)N1CCN(C(=O)C2CC2)CC1	Mdm2-MdmX inh 78 (no result: CSC inhib, SKKanGAS inh, Beta cell apopt) | Mdm2 MdmX conf inactive
O=C(COC(=O)C1=COCCO1)Nc1cc(Cl)c(Cl)cc1Cl	none (no result: SKKanGAS inh)
O=C(COC(=O)/C=C/c1ccc(F)cc1)Nc1cc(C(F)(F)F)ccc1N1CCOCC1	none
Cc1ccccc1C(=O)NNC(=S)NC(=O)c1ccccc1	none
O=C(O)c1ccc2oc(=O)c(S(=O)(=O)c3ccc(F)cc3)cc2c1	none
O=C(CCC1CCCN(C(=O)c2cccc(F)c2)C1)N1CCN(c2ccccn2)CC1 (stereo not drawn)	none
O=C(OCn1ncc(Br)c(Br)c1=O)c1ccccc1Cl	Mdm2-MdmX inh 99, Beta cell apopt 112 | Mdm2 MdmX conf 98 | FLuc counter inactive
COc1cc2c(cc1O)CC[C@@H]1[C@@H]2CC[C@]2(C)[C@@H](O)CC[C@@H]12	none
Cc1ccccc1-c1nc(C(=O)NCC2CCCO2)cc2c1[nH]c1ccccc12 (stereo not drawn)	Mdm2-MdmX inh 57.4 | Mdm2 MdmX conf inactive
Cc1sc2nc(CSC(C)C(=O)N(C)CC(=O)Nc3ccccc3C(F)(F)F)[nH]c(=O)c2c1C (stereo not drawn)	Mdm2-MdmX inh 51 | Mdm2 MdmX conf inactive
Cc1ccc(C(=O)Nc2ccccn2)cc1S(=O)(=O)N1CCOCC1	none
CCCCCCc1cc2cc(-c3nnc(-c4ccccc4O)o3)c(=O)oc2cc1O	Mdm2-MdmX inh 73, CSC inhib 109, SKKanGAS inh 98, Beta cell apopt 106 | Mdm2 MdmX conf 91 | FLuc counter inactive
Cc1cccn2c(=O)c3cc(C(=O)NC4CCCCC4)c(=N)n(Cc4ccc(F)cc4)c3nc12	Mdm2-MdmX inh 58 | Mdm2 MdmX conf inactive
O=C(CN1C(=O)c2ccccc2S1(=O)=O)Nc1ncc(Cl)cc1Cl	Mdm2-MdmX inh 84.4 (no result: SKKanGAS inh) | Mdm2 MdmX conf 69.5 | FLuc counter 64.0
CCOC(=O)N1CCN(C(=O)CNC(=O)c2ccc(Cl)cc2)CC1	none
COc1cc(/C=N/O)ccc1OCc1ccc(C(=O)O)cc1	Mdm2-MdmX inh 83 | Mdm2 MdmX conf 78 | FLuc counter inactive
CCOC(=O)c1cc(-c2ccccc2)sc1NC(=O)CC	none
CCOCCOc1cccc(C(=O)NC(c2ccccc2)c2ccccc2)c1	none
O=C(Nc1ccc2c(c1)OCCO2)c1cccc2nc3ccccc3nc12	Mdm2-MdmX inh 78, CSC inhib 83 | Mdm2 MdmX conf 57 | FLuc counter inactive
CN1CCN(S(=O)(=O)c2ccc(SCCOc3ccc(Cl)cc3)nc2)CC1	Mdm2-MdmX inh 59 (no result: CSC inhib, SKKanGAS inh) | Mdm2 MdmX conf inactive
O=C(c1ccc([N+](=O)[O-])cc1)N1CCN(c2ncccn2)CC1	none (no result: CSC inhib, Beta cell apopt)
C=CCNc1nc(N)c(C(=C(C#N)C#N)c2ccc(Br)cc2)s1	Mdm2-MdmX inh 50.5 | Mdm2 MdmX conf 41.9 | FLuc counter 87.8
COc1ccccc1C(=O)NNC(=O)CCCN1C(=O)/C(=C/c2cccs2)SC1=S	Mdm2-MdmX inh 72 | Mdm2 MdmX conf 77 | FLuc counter 63
COc1ccc(Cc2nnc(SCc3ccc([N+](=O)[O-])cc3)o2)cc1	Mdm2-MdmX inh 60 | Mdm2 MdmX conf 61 | FLuc counter inactive
CCOC(=O)c1[nH]c(C)c(C(=O)c2cc(F)ccc2F)c1C	Mdm2-MdmX inh 58.7 | Mdm2 MdmX conf 55.9 | FLuc counter 76.5
Cc1ccc(C(=O)/C=C/c2ccc(F)cc2)o1	none (no result: Beta cell apopt)
